Experimental data from ChEMBL document CHEMBL3774342, “Indole Based Weapons to Fight Antibiotic Resistance: A Structure-Activity Relationship Study” (J Med Chem, 2016).
In brackets after ≈: the same amount, converted by molar mass. Activity calls are given as the source filed them. No cut-off for these calls is given here.

Columns and labels:
[1] = target: T1, Quinolone resistance protein NorA (Staphylococcus aureus) (UniProt P0A0J7); experiment: Inhibition of NorA efflux pump in Staphylococcus aureus 1199B assessed as reduction in EtBr efflux at 50 uM incubated for 20 mins measured for 5 mins by real-time fluorometric analysis
T1 sequence (whole entry): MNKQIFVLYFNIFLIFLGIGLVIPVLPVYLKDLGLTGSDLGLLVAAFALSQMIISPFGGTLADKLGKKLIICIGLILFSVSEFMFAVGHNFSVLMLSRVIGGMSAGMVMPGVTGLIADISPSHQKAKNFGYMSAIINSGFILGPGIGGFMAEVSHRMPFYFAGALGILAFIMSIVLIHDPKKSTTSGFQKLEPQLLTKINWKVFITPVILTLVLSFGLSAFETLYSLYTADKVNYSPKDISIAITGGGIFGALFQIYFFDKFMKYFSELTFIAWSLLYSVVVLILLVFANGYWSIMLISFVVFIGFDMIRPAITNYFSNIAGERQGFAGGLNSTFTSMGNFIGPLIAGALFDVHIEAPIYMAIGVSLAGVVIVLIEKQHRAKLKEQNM
In short: (§1)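 SA-1199B (norA-overexpressing) grown overnight in cation-supplemented Mueller-Hinton broth, diluted 25-fold and grown at 35 °C to OD600 0.7–0.8. Loaded with EtBr 25 µM plus CCCP 100 µM (final), then resuspended in fresh broth. Fluorescence read at ex 485/em 645 nm for 5 min, ± compound. Efflux inhibition in % relative to untreated cells; screened at 50 µM. IC50 from concentration series; triplicate, two technical replicates each.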

[2] = test system: Staphylococcus aureus; experiment: Antimicrobial activity against Staphylococcus aureus 1199B by microdilution method; format: functional
In short: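 MIC by broth microdilution following CLSI guidelines against S. aureus SA-1199B, a strain that overexpresses norA. Run on compounds giving at least 80% EtBr efflux inhibition and on selected weaker ones.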

[3] = Metabolic stability in human liver microsomes assessed as compound remaining after at 10 uM preincubated for 5 mins followed by NADPH addition measured after 30 mins by HPLC-MS/MS analysis; format: ADME; settings: read-out: Stability
In short: (§2)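 Human liver microsomes at 0.5 mg protein/ml in 100 mM potassium phosphate pH 7.4. Substrate at 10 µM final, pre-incubated 5 min at 37 °C with shaking, then started with 1 mM NADPH. Quenched at 0 and 30 min with cold acetonitrile containing labetalol internal standard. Spun 12000 g, 5 min, 4 °C; supernatant analysed by UHPLC C18 HPLC-MS/MS.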

[4] = target: T2, Quinolone resistance protein NorA (Staphylococcus aureus, UniProt P0A0J7); experiment: Inhibition of NorA efflux pump in Staphylococcus aureus 1199B assessed as reduction in EtBr efflux incubated for 20 mins measured for 5 mins by real-time fluorometric analysis; in short: as §1
T2 sequence (P0A0J7 whole entry): T1 sequence (whole entry)

[5] = test system: Liver microsome; experiment: Drug metabolism in human liver microsomes assessed as ethyl 2-Methyl-5-(3-(piperidin-1-yl)propoxy)-1H-indole-3-carboxylate formation at 10 uM preincubated for 5 mins followed by NADPH addition measured after 30 mins by HPLC-MS/MS analysis; format: ADME; settings: 0.5 h; in short: as §2
[6] = test system: Liver microsome; experiment: Drug metabolism in human liver microsomes assessed as ethyl 1-(2-hydroxybenzyl)-2-methyl-5-(3-(piperidin-1-yl)propoxy)-1H-indole-3-carboxylate formation at 10 uM preincubated for 5 mins followed by NADPH addition measured after 30 mins by HPLC-MS/MS analysis; format: ADME; settings: 0.5 h; in short: as §2
[7] = Solubility of the compound in D2O solution at 25 degC by 1H NMR analysis; format: physicochemical
In short: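 1H NMR in D2O at 25 °C with TSP internal standard, following a literature procedure.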

[8] = test system: Liver microsome; experiment: Drug metabolism in human liver microsomes assessed as ethyl 2-methyl-5-(2-(piperazin-1-yl)ethoxy)-1H-indole-3-carboxylate formation at 10 uM preincubated for 5 mins followed by NADPH addition measured after 30 mins by HPLC-MS/MS analysis; format: ADME; settings: 0.5 h; in short: as §2
[9] = test system: Liver microsome; experiment: Drug metabolism in human liver microsomes assessed as 1-benzyl-2-methyl-5-(2-(piperazin-1-yl)ethoxy)-1H-indole-3-carboxylic acid formation at 10 uM preincubated for 5 mins followed by NADPH addition measured after 30 mins by HPLC-MS/MS analysis; format: ADME; settings: 0.5 h; in short: as §2
[10] = test system: Staphylococcus aureus; experiment: Inhibition of NorA efflux pump A116E GrlA mutant in Staphylococcus aureus 1199B assessed as potentiation of ciprofloxacin-mediated antibacterial activity at 3.13 ug/ml relative to control
[11] = target: T1, Quinolone resistance protein NorA (Staphylococcus aureus); experiment: Inhibition of NorA efflux pump in Staphylococcus aureus 1199 assessed as potentiation of ciprofloxacin-mediated antibacterial activity
[12] = test system: Liver microsome; experiment: Drug metabolism in human liver microsomes assessed as 1-Benzyl-2-methyl-5-(3-(piperidin-1-yl)propoxy)-1H-indole-3-carboxylic acid formation at 10 uM preincubated for 5 mins followed by NADPH addition measured after 30 mins by HPLC-MS/MS analysis; format: ADME; settings: 0.5 h; in short: as §2
[13] = test system: Liver microsome; experiment: Drug metabolism in human liver microsomes assessed as N-dealkylated M-68 formation at 10 uM preincubated for 5 mins followed by NADPH addition measured after 30 mins by HPLC-MS/MS analysis; format: ADME; settings: 0.5 h; in short: as §2
[14] = test system: Liver microsome; experiment: Drug metabolism in human liver microsomes assessed as N-dealkylated M-90 formation at 10 uM preincubated for 5 mins followed by NADPH addition measured after 30 mins by HPLC-MS/MS analysis; format: ADME; settings: 0.5 h; in short: as §2
[15] = test system: Liver microsome; experiment: Drug metabolism in human liver microsomes assessed as ethyl 2-methyl-5-(3-(piperazin-1-yl)propoxy)-1H-indole-3-carboxylate formation at 10 uM preincubated for 5 mins followed by NADPH addition measured after 30 mins by HPLC-MS/MS analysis; format: ADME; settings: 0.5 h; in short: as §2
[16] = test system: Liver microsome; experiment: Drug metabolism in human liver microsomes assessed as 1-benzyl-2-methyl-5-(3-(piperazin-1-yl)propoxy)-1H-indole-3-carboxylic acid formation at 10 uM preincubated for 5 mins followed by NADPH addition measured after 30 mins by HPLC-MS/MS analysis; format: ADME; settings: 0.5 h; in short: as §2
[17] = test system: Liver microsome; experiment: Drug metabolism in human liver microsomes assessed as ethyl 5-(3-aminopropoxy)-2-methyl-1H-indole-3-carboxylate formation at 10 uM preincubated for 5 mins followed by NADPH addition measured after 30 mins by HPLC-MS/MS analysis; format: ADME; settings: 0.5 h; in short: as §2
[18] = test system: Liver microsome; experiment: Drug metabolism in human liver microsomes assessed as 5-(3-aminopropoxy)-1-benzyl-2-methyl-1H-indole-3-carboxylic acid formation at 10 uM preincubated for 5 mins followed by NADPH addition measured after 30 mins by HPLC-MS/MS analysis; format: ADME; settings: 0.5 h; in short: as §2

| SMILES | inhibition [1] [%] | MIC [2] [µg/mL] | remaining at 0.5 h, 10 µM [3] [%] | IC50 [4] [µM] | Drug metabolism [5] | Drug metabolism [6] | solubility [7] [µM] | Drug metabolism [8] | Drug metabolism [9] | fold change (FC) [10] | inhibition [11] | Drug metabolism [12] | Drug metabolism [13] | Drug metabolism [14] | Drug metabolism [15] | Drug metabolism [16] | Drug metabolism [17] | Drug metabolism [18] |
| --- | --- | --- | --- | --- | --- | --- | --- | --- | --- | --- | --- | --- | --- | --- | --- | --- | --- | --- |
| CCOC(=O)c1c(C)n(Cc2ccccc2OC)c2ccc(OCCCN3CCCCC3)cc12 | 87.9 | > 100 | 66 | 5 | metabolite_detected | metabolite_detected | 25 (≈ 11.6 µg/mL) |  |  |  |  |  |  |  |  |  |  |  |
| CCOC(=O)c1c(C)n(Cc2ccccc2)c2ccc(OCCN3CCNCC3)cc12 | 99.2 | > 100 | 72 | 15.5 |  |  | 190 (≈ 80.1 µg/mL) | metabolite_detected | metabolite_detected | 4 | inactive |  |  |  |  |  |  |  |
| CCOC(=O)c1c(C)n(Cc2ccccc2)c2ccc(OCCCN3CCCCC3)cc12 | 98.5 | > 100 | 76 | 6 | metabolite_detected |  | 23 (≈ 10 µg/mL) |  |  |  |  | metabolite_detected |  |  |  |  |  |  |
| CCOC(=O)c1c(C)n(Cc2ccccc2)c2ccc(OCC(F)CN3CCCCC3)cc12 (stereo not drawn) | 96.7 | > 100 | 52 | 5.1 |  |  | 20 (≈ 9.05 µg/mL) |  |  |  |  |  | metabolite_detected | metabolite_detected |  |  |  |  |
| CCOC(=O)c1c(C)n(Cc2ccccc2)c2ccc(OCCCN3CCNCC3)cc12 | 100 | 100 (≈ 230 µM) | 82 | 12.5 |  |  | 20 (≈ 8.71 µg/mL) |  |  | 4 | inactive |  |  |  | metabolite_detected | metabolite_detected |  |  |
| CCOC(=O)c1c(C)n(Cc2ccccc2)c2ccc(OCCCN)cc12 | 100 | > 100 | 87 | 12.5 |  |  | 17 (≈ 6.23 µg/mL) |  |  | 4 | inactive |  |  |  |  |  | metabolite_detected | metabolite_detected |
